Reference: PubChem BioAssay AID623922 (The Scripps Research Institute Molecular Screening Center, 2012)
Calls of active or inactive are those of the source.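 The calls were made as follows: active = residual nuclease activity at or below 52% of the solvent-only control; inactive = the rest.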

Target: RecBCD enzyme subunit RecC (Escherichia coli (strain K12)) + RecBCD enzyme subunit RecB (Escherichia coli (strain K12)) (UniProt P07648+P08394)
Test: purified RecBCD nuclease inhibitors, late-stage follow-up, counter-screen for AddAB inhibitor project, biochemical, radioactivity readout, 50 µM single dose (AID 623922)
Conditions: [3H] dsDNA nuclease, TCA-soluble radioactivity, at 50 µM, stronger effect = lower value
Procedure, shortened: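 Benchmarks: DMSO control and no-enzyme background | System: Purified Escherichia coli RecBCD helicase-nuclease enzyme | Amount: RecBCD enzyme at 4.5 nM | Technique: Radioactivity counts of acid-soluble DNA digestion products | Reagent: [3H] T7 dsDNA, 6 µM nucleotides | Incubation: Mixing on ice, 20 min reaction at 37 °C | Read-out basis: % activity relative to DMSO control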

RecBCD enzyme subunit RecC (Escherichia coli (strain K12)) + RecBCD enzyme subunit RecB (Escherichia coli (strain K12)), sequence (P07648 whole entry, looked up): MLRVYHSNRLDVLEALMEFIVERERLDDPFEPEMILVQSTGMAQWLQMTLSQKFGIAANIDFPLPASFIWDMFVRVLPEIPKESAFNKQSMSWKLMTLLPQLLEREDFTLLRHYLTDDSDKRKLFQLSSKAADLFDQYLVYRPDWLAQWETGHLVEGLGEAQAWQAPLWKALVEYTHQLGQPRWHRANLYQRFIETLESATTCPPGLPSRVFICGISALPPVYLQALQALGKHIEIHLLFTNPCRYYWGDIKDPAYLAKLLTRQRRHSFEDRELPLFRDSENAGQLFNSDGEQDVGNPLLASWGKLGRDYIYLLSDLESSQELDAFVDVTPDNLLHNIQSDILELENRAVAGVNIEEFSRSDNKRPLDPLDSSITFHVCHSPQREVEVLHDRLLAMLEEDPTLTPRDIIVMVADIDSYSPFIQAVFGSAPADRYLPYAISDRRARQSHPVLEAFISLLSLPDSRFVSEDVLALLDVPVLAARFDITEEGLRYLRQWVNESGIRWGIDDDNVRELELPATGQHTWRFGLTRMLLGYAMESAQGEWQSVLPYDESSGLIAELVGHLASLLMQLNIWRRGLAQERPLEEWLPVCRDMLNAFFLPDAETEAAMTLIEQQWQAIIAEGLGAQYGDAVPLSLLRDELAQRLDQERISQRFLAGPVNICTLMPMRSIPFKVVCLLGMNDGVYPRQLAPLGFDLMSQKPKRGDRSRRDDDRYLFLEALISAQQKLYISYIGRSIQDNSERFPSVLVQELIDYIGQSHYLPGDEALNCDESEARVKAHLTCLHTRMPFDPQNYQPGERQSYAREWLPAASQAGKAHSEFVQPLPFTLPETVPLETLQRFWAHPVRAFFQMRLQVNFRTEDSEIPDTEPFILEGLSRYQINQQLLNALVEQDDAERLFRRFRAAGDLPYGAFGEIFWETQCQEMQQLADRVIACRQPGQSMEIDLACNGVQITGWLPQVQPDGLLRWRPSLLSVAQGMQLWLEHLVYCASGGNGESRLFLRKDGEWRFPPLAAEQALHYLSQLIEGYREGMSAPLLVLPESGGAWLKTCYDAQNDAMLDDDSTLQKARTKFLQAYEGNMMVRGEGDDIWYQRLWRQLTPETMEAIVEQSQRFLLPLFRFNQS
RecBCD enzyme subunit RecC (Escherichia coli (strain K12)) + RecBCD enzyme subunit RecB (Escherichia coli (strain K12)), sequence (P08394 whole entry, looked up): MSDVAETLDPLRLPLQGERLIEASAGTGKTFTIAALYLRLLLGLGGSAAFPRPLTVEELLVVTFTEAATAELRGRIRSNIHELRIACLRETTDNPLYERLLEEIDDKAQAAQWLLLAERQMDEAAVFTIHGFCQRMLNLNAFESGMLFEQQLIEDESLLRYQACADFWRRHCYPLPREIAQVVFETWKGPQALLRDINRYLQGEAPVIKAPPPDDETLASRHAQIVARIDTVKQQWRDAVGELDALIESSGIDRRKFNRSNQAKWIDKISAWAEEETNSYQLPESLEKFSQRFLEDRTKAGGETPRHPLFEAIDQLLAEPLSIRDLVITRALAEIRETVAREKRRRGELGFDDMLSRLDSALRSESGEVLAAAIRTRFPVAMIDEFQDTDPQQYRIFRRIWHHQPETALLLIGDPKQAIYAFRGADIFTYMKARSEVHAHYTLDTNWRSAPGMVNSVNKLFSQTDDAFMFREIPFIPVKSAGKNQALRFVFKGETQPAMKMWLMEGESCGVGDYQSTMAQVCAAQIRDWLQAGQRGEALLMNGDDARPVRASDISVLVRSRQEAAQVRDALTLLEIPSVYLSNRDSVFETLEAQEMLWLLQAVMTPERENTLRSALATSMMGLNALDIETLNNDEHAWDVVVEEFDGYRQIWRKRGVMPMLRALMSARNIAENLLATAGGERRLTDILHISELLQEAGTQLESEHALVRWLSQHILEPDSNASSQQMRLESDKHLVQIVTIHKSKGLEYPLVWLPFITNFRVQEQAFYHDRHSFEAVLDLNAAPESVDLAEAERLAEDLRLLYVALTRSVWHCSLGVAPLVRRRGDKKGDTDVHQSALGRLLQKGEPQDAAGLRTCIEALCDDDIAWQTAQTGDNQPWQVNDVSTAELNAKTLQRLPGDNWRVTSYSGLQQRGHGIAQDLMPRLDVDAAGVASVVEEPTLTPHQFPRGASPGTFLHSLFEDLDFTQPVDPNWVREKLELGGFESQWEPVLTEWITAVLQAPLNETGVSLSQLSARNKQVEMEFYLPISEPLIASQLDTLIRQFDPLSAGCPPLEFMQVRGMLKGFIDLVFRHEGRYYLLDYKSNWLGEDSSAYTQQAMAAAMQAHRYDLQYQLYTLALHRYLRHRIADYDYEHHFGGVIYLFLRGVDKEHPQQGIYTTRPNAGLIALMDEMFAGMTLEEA

| Structure (SMILES) | residual nuclease activity |
| --- | --- |
| CCn1cc(C(=O)O)c(=O)c2cnc(N3CCN(C(=S)NC(C)c4ccccc4)CC3)nc21 (configuration not stated) | 27% |
| CCn1cc(C(=O)O)c(=O)c2cnc(N3CCN(C(=S)NC4CC5CCC4C5)CC3)nc21 (configuration not stated) | 75% (inactive) |
| CCn1cc(C(=O)O)c(=O)c2cnc(N3CCN(C(=S)Nc4ccccc4)CC3)nc21 | 68% (inactive) |
| CCn1cc(C(=O)O)c(=O)c2cnc(N3CCN(C(=S)Nc4ccc(Cl)cc4)CC3)nc21 | 50% |
| CCn1cc(C(=O)O)c(=O)c2cnc(N3CCN(C(=S)Nc4ccc5c(c4)OCO5)CC3)nc21 | 46% |
| CCn1cc(C(=O)O)c(=O)c2cnc(N3CCN(C(=S)Nc4ccccc4C(F)(F)F)CC3)nc21 | 43% |
| CCn1cc(C(=O)O)c(=O)c2cnc(N3CCN(C(=S)Nc4cccc(C(F)(F)F)c4)CC3)nc21 | 8% |
| CCn1cc(C(=O)O)c(=O)c2cnc(N3CCN(C(=S)NCc4ccccc4)CC3)nc21 | 45% |
| CCn1cc(C(=O)O)c(=O)c2cnc(N3CCN(C(=O)Nc4ccccc4)CC3)nc21 | 91% (inactive) |
| CCn1cc(C(=O)O)c(=O)c2cnc(N3CCN(C(=S)NC(=O)c4cccc(C)c4)CC3)nc21 | 47% |
| CCn1cc(C(=O)O)c(=O)c2cnc(N3CCNCC3)nc21 | 93% (inactive) |
| CCn1cc(C(=O)O)c(=O)c2cnc(N3CCN(C(=S)Nc4ccc(F)cc4)CC3)nc21 | 51% |
